Measured values: ChEMBL document CHEMBL1143345, “Towards Gram-negative antivirulence drugs: new inhibitors of HldE kinase” (Bioorg Med Chem, 2009)
Activity calls are given as the source filed them. The calls are words filed in the database; no cut-off is given here.

T1: Ribokinase (Escherichia coli K-12, UniProt P0A9J6)
T1 sequence (P0A9J6 whole entry): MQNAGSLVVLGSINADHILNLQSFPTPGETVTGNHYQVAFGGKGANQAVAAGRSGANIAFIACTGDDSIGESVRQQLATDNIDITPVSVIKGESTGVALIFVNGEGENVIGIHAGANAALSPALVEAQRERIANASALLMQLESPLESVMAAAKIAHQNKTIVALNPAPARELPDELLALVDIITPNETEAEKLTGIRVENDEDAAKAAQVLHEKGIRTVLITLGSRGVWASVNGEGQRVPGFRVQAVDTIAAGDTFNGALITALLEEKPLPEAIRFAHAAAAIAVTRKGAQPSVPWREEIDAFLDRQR

B1: Ribokinase (Escherichia coli K-12), P0A9J6 (protein)
chain: T1 sequence (P0A9J6 whole entry)

Tests used:
[1] = Inhibition of Escherichia coli O18:K1 C7 HldE by luminescent assay
Outline: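 His-tagged E. coli O18:K1 C7 HldE (3 nM) pre-incubated 30 min at room temperature with inhibitor (≤5% DMSO). Then H-7-P 0.2 uM and ATP 0.2 uM added for 40 min in pH 7.5 Hepes, 1 mM MnCl2, 25 mM KCl, 0.012% Triton X-100, 1 mM DTT. ATP depletion read by luciferase luminescence; IC50 from 6–10 concentrations, means of three experiments.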

[2] = system: Escherichia coli; assay: Activity of Escherichia coli O18:K1 C7 HldE in presence of 50 uM ATP
Outline: (§1)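 His-tagged E. coli O18:K1 C7 HldE kinase steady-state kinetics, pH 7.5 with 1 mM MnCl2, 25 mM KCl, 5% DMSO. H-7-P Km measured at fixed ATP 50 uM or 0.3 uM; ADP formation followed by PK/LDH-coupled NADH fluorescence (ex 360, em 520 nm), read kinetically; values ± SD.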

[3] = system: Escherichia coli; assay: Activity of Escherichia coli O18:K1 C7 HldE in presence of 0.3 uM ATP; outline: as §1
[4] = biological target: T1, Ribokinase; assay: Inhibition of Escherichia coli K12 MG1655 ribokinase by luminescent assay
Outline: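 His-tagged E. coli K12 MG1655 ribokinase (0.6 nM) in pH 7.5 Hepes buffer with 1 mM MnCl2, 25 mM KCl, 0.012% Triton X-100, 1 mM DTT. Inhibitor pre-incubated 30 min at room temperature, then D-ribose 3 uM and ATP 3 uM added for 40 min. Remaining ATP detected by luciferase/luciferin luminescence; IC50 fitted from 6–10 concentrations.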

[5] = Inhibition of Neisseria meningitidis 2C43 HldA by luminescent assay
Outline: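 His-tagged N. meningitidis 2C43 HldA (20 nM) pre-incubated 30 min at room temperature with inhibitor, then H-7-P 0.2 uM and ATP 0.2 uM added for 40 min. Buffer pH 7.5 Hepes, 1 mM MnCl2, 25 mM KCl, 0.012% Triton X-100, 1 mM DTT. Residual ATP measured by luciferase/luciferin luminescence; IC50 fitted from 6–10 concentrations.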

[6] = Inhibition of Escherichia coli O18:K1 C7 HldE by fluorescent assay
Outline: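 Coupled fluorescent HldE-kinase assay: His-tagged E. coli O18:K1 C7 HldE (66 pM), 30 min inhibitor pre-incubation at room temperature, then H-7-P 1 uM, ATP 50 uM with PK/PEP/LDH/NADH. pH 7.5 Hepes, 1 mM MnCl2, 25 mM KCl, 0.012% Triton X-100, 1 mM DTT. NADH fluorescence read kinetically; Ki derived, substrate levels varied for competition.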

[7] = system: Escherichia coli; assay: Inhibition of Escherichia coli O18:K1 C7 HldE in presence of Triton-X100 by luminescent assay
[8] = system: Escherichia coli; assay: Inhibition of Escherichia coli O18:K1 C7 HldE in presence of D-glycero-D-manno-heptose-7-phosphate by luminescent assay
[9] = system: Neisseria meningitidis; assay: Activity of Neisseria meningitidis 2C43 HldA in presence of 0.2 uM D-glycero-D-manno-heptose-7-phosphate
Outline: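 His-tagged HldA, Ni-NTA purified, at 20 nM with 0.2 µM H-7-P and ATP. Buffer is 50 mM Hepes pH 7.5, 1 mM MnCl2, 25 mM KCl, 0.012% Triton X-100 and 1 mM DTT. Reaction runs 40 min at room temperature. ATP depletion is read by luciferase/D-luciferin luminescence.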

[10] = system: Escherichia coli; assay: Activity of Escherichia coli O18:K1 C7 HldE in presence of 0.2 uM D-glycero-D-manno-heptose-7-phosphate
Outline: (§2)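 His-tagged HldE, Ni-NTA purified, steady-state kinetics with ATP varied at fixed H-7-P. Conditions are pH 7.5 with 1 mM MnCl2, 25 mM KCl and 5% DMSO in Hepes/Triton X-100/DTT buffer. ADP is detected by a pyruvate kinase/lactate dehydrogenase coupled system, reading NADH fluorescence kinetically (ex 360, em 520 nm). Values ± SD.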

[11] = system: Escherichia coli; assay: Activity of Escherichia coli O18:K1 C7 HldE in presence of 1.8 uM D-glycero-D-manno-heptose-7-phosphate; outline: as §2
[12] = compound: Nc1ncnc2c1ncn2[C@@H]1O[C@H](COP(=O)(O)OP(=O)(O)OP(=O)(O)O)[C@@H](O)[C@H]1O; assay: Activity of Escherichia coli K12 MG1655 ribokinase in presence of 3 uM D-ribose; details: Escherichia coli K-12
Outline: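 His-tagged ribokinase, Ni-NTA purified, at 0.6 nM with 3 µM D-ribose and ATP. Buffer is 50 mM Hepes pH 7.5, 1 mM MnCl2, 25 mM KCl, 0.012% Triton X-100 and 1 mM DTT. Reaction runs 40 min at room temperature. ATP depletion is read by luciferase/D-luciferin luminescence. Values ± SD.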

Row | Molecule | IC50 [1] | further results
1 | Cc1oc(-c2ccc(C(F)(F)F)cc2)nc1C(=O)N(CC(=O)O)Cc1ccccn1 | 142 µM | –
2 | Cc1oc(-c2ccccc2)nc1C(=O)N(CC(=O)O)Cc1nccs1 | 110 µM | –
3 | COc1ccc(-c2nc(C(=O)N(CC(=O)O)Cc3ccccn3)c(C)o2)cc1 | 75 µM | –
4 | Cc1oc(-c2ccc(N)cc2)nc1C(=O)N(CC(=O)O)Cc1ccccn1 | 22 µM | –
5 | Cc1oc(-c2ccccc2)nc1C(=O)N(CC(=O)O)Cc1ccccc1 | > 300 µM | –
6 | Cc1oc(-c2cccc(N)c2)nc1C(=O)N(CC(=O)O)Cc1ccccn1 | 153 µM | –
7 | O=P(O)(O)OC[C@@H](O)[C@H]1OC(O)[C@@H](O)[C@@H](O)[C@@H]1O (stereo partly drawn) | – | Km [2]: 0.6 µM; Km [3]: 0.23 µM
8 | Cc1nc(-c2ccc3[nH]ccc3c2)sc1C(=O)N(CC(=O)O)Cc1nc2ccccc2s1 | 0.33 µM | IC50 [4]: > 100 µM; IC50 [5]: 8.5 µM
9 | Cc1oc(-c2cccc(Br)c2)nc1C(=O)N(CC(=O)O)Cc1ccccn1 | 10 µM | –
10 | Cn1nc(-c2ccccc2)cc1C(=O)N(CC(=O)O)Cc1ccccn1 | 57 µM | –
11 | Cc1nc(-c2ccccc2)oc1C(=O)N(CC(=O)O)Cc1ccccn1 | 69 µM | Ki [6]: 38 µM; Activity [7]: Active; Activity [8]: Active
12 | Cc1oc(-c2ccccc2)nc1C(=O)N(CC(=O)O)Cc1cccnc1 | > 300 µM | –
13 | Cc1nc(-c2cccc([N+](=O)[O-])c2)sc1C(=O)N(CC(=O)O)Cc1nc2ccccc2s1 | 0.5 µM | IC50 [4]: > 300 µM; IC50 [5]: 75 µM
14 | Cc1nc(-c2ccc3ccccc3c2)sc1C(=O)N(CC(=O)O)Cc1nc2ccccc2s1 | 0.48 µM | IC50 [4]: > 33 µM; IC50 [5]: 12 µM
15 | Cc1oc(-c2cccc(C(F)(F)F)c2)nc1C(=O)N(CC(=O)O)Cc1ccccn1 | 35 µM | –
16 | COc1cccc(-c2nc(C(=O)N(CC(=O)O)Cc3ccc4ccccc4n3)c(C)o2)c1 | 12 µM | –
17 | Cc1oc(-c2ccccc2Br)nc1C(=O)N(CC(=O)O)Cc1ccccn1 | 44 µM | –
18 | CC(=O)c1cccc(-c2nc(C)c(C(=O)N(CC(=O)O)Cc3ccccn3)s2)c1 | 216 µM | –
19 | Cc1nc(-c2ccccc2)sc1C(=O)N(CC(=O)O)Cc1ccccn1 | 52 µM | –
20 | Cc1oc(-c2cccc([N+](=O)[O-])c2)nc1C(=O)N(CC(=O)O)Cc1ccccn1 | 5.8 µM | IC50 [4]: > 300 µM; IC50 [5]: > 300 µM
21 | COc1cccc(-c2nc(C)c(C(=O)N(CC(=O)O)Cc3ccccn3)o2)c1 | 17 µM | –
22 | Cc1oc(-c2ccccc2)nc1C(=O)N(CC(=O)O)Cc1ccccn1 | 51 µM | –
23 | O=C(O)CN(Cc1ccccn1)C(=O)c1ccc(-c2ccccc2)cc1 | > 300 µM | –

Row | Molecule | IC50 [1] | further results
24 | Cc1oc(-c2ccccc2)nc1C(=O)N(CC(=O)O)Cc1ccco1 | > 300 µM | –
25 | Nc1ncnc2c1ncn2[C@@H]1O[C@H](COP(=O)(O)OP(=O)(O)OP(=O)(O)O)[C@@H](O)[C@H]1O | – | Km [9]: > 0.4 µM; Km [10]: > 0.8 µM; Km [11]: 147 µM
26 | Cc1oc(-c2ccccc2[N+](=O)[O-])nc1C(=O)N(CC(=O)O)Cc1ccccn1 | 141 µM | –
27 | CC(=O)Nc1cccc(-c2nc(C(=O)N(CC(=O)O)Cc3ccccn3)c(C)o2)c1 | 28 µM | –
28 | Cc1oc(-c2cccc(NC(=O)C3CC3)c2)nc1C(=O)N(CC(=O)O)Cc1ccccn1 | 14 µM | –
29 | Cc1nc(-c2ccc(N)c([N+](=O)[O-])c2)sc1C(=O)N(CC(=O)O)Cc1ccccn1 | 13 µM | –
30 | COc1cccc(-c2nc(C)c(C(=O)N(CC(=O)O)Cc3nc4ccccc4s3)o2)c1 | 0.27 µM | IC50 [4]: > 300 µM; IC50 [5]: 6 µM
31 | Cc1oc(-c2ccc([N+](=O)[O-])cc2)nc1C(=O)N(CC(=O)O)Cc1ccccn1 | 151 µM | –
32 | Cc1oc(-c2ccccc2N)nc1C(=O)N(CC(=O)O)Cc1ccccn1 | 31 µM | –
33 | Cc1oc(-c2ccc(Br)cc2)nc1C(=O)N(CC(=O)O)Cc1ccccn1 | 27 µM | –
34 | Cc1nc(-c2ccccc2)oc1C(=O)N(CC(=O)O)Cc1ccccc1N | > 300 µM | –
35 | Cc1oc(-c2cccc(-c3ccn[nH]3)c2)nc1C(=O)N(CC(=O)O)Cc1nc2ccccc2s1 | 0.11 µM | –
36 | Cc1onc(-c2ccccc2)c1C(=O)N(CC(=O)O)Cc1ccccn1 | > 300 µM | –
37 | COc1cccc(-c2nc(C(=O)N(CC(=O)O)Cc3ccccn3)c(C)o2)c1 | 15 µM | IC50 [4]: > 300 µM; IC50 [5]: > 300 µM
38 | COc1cc(-c2nc(C)c(C(=O)N(CC(=O)O)Cc3nc4ccccc4s3)s2)ccc1N | 0.26 µM | –
39 | Cc1oc(-c2ccccc2)cc1C(=O)N(CC(=O)O)Cc1ccccn1 | 42 µM | –
40 | Cc1oc(-c2ccccc2)nc1C(=O)N(CC(=O)O)Cc1ccncc1 | > 300 µM | –
41 | COc1cccc(-c2nc(C)c(C(=O)N(CC(=O)O)Cc3nc4ccccc4s3)s2)c1 | 0.42 µM | –
42 | Cc1oc(-c2cccc(N3CCOCC3)c2)nc1C(=O)N(CC(=O)O)Cc1ccccn1 | 70 µM | –
43 | Cc1nc(-c2cccc(S(C)(=O)=O)c2)sc1C(=O)N(CC(=O)O)Cc1nc2ccccc2s1 | 75 µM | –
44 | O=C(O)CN(Cc1ccccn1)C(=O)c1ccc(-c2ccccc2)o1 | 100 µM | –
45 | B1 | – | Km [12]: 18 µM
